organism: Cavia porcellus; experiment: Percent inhibition of SRS-A induced contraction minus percent inhibition of 25 mM KCl induced contractions at a conc of 5(uM); assay type: functional
In short: (§1)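 Ileum segments (proximal to Peyer's patch) from male Hartley guinea pigs (400–600 g) were held in modified Tyrode's at 37.5 °C under 95% O2-5% CO2, with isometric recording. Partially purified guinea pig SRS-A or 25 mM KCl was dosed for 60–80% maximal contraction, then reapplied after 15 min compound exposure with five bath changes. Value is percent inhibition versus vehicle controls (3 vs 3 tissues), SRS-A minus KCl.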

Compared with `CSc1ccc2c(c1Cl)CN(S(=O)(=O)NS(=O)(=O)N1CCc3ccc(SC)c(Cl)c3C1)CC2`, `Cc1ccc2c(c1Cl)CN(S(=O)(=O)NS(=O)(=O)N1CCc3ccc(C)c(Cl)c3C1)CC2` is higher in Inhibition: 25% for the first, 34% for the second.

First: O=S(=O)(NS(=O)(=O)N1CCc2c(Cl)c(Cl)c(Cl)c(Cl)c2C1)N1CCc2c(Cl)c(Cl)c(Cl)c(Cl)c2C1
Second: O=S(=O)(NS(=O)(=O)N1CCc2ccc(Cl)c(Cl)c2C1)N1CCc2ccc(Cl)c(Cl)c2C1
The Inhibition of the first is lower: 14% for the first, 42% for the second.

First: O=S(=O)(NS(=O)(=O)N1CCc2c(Br)cccc2C1)N1CCc2c(Br)cccc2C1
Second: O=S(=O)(NS(=O)(=O)N1CCc2ccc(Br)cc2C1)N1CCc2ccc(Br)cc2C1
The Inhibition of the first is higher: 29% for the first, 26% for the second.

Going from `O=S(=O)(NS(=O)(=O)N1CCc2c(Br)ccc(Br)c2C1)N1CCc2c(Br)ccc(Br)c2C1` to `COc1ccc(OC)c2c1CCN(S(=O)(=O)NS(=O)(=O)N1CCc3c(OC)ccc(OC)c3C1)C2`, the Inhibition falls from 50% to 12%.

Going from `O=S(=O)(NS(=O)(=O)N1CCc2cc(Cl)ccc2C1)N1CCc2cc(Cl)ccc2C1` to `O=S(=O)(NS(=O)(=O)N1CCc2ccc(Cl)cc2C1)N1CCc2ccc(Cl)cc2C1`, the Inhibition rises from 1% to 18%.

Compared with `O=S(=O)(NS(=O)(=O)N1CCc2ccc(C(F)(F)F)c(C(F)(F)F)c2C1)N1CCc2ccc(C(F)(F)F)c(C(F)(F)F)c2C1`, `O=S(=O)(NS(=O)(=O)N1CCc2ccc(Cl)c(SC(F)(F)C(F)F)c2C1)N1CCc2ccc(Cl)c(SC(F)(F)C(F)F)c2C1` is lower in Inhibition: 27% for the first, 22% for the second.

Compared with `O=S(=O)(NC1CC1c1ccc(Cl)c(Cl)c1)NS(=O)(=O)NC1CC1c1ccc(Cl)c(Cl)c1` (centres undefined), `O=S(=O)(NC1CC1c1ccccc1)NS(=O)(=O)NC1CC1c1ccccc1` (centres undefined) is lower in Inhibition: 42% for the first, 17% for the second.

First: CC1c2c(ccc(Cl)c2Cl)CCN1S(=O)(=O)NS(=O)(=O)N1CCc2ccc(Cl)c(Cl)c2C1C (centres undefined)
Second: O=S(=O)(NS(=O)(=O)N1CCc2ccc(Cl)c(Cl)c2C1C1CC1)N1CCc2ccc(Cl)c(Cl)c2C1C1CC1 (centres undefined)
The Inhibition of the first is higher: 48% for the first, 47% for the second.

Going from `O=S(=O)(NS(=O)(=O)N1CCc2ccc([S+]([O-])C(Cl)(Cl)Cl)cc2C1)N1CCc2ccc([S+]([O-])C(Cl)(Cl)Cl)cc2C1` (centres undefined) to `O=S(=O)(NS(=O)(=O)N1CCc2cc(Cl)c(Cl)cc2C1)N1CCc2cc(Cl)c(Cl)cc2C1`, the Inhibition rises from 28% to 40%.

First: O=S(=O)(NS(=O)(=O)N1CCc2ccc(Cl)c(Cl)c2C1c1ccccc1)N1CCc2ccc(Cl)c(Cl)c2C1c1ccccc1 (centres undefined)
Second: O=S(=O)(NS(=O)(=O)N1CCc2ccc(Cl)c(Cl)c2C1Cc1ccccc1)N1CCc2ccc(Cl)c(Cl)c2C1Cc1ccccc1 (centres undefined)
The Inhibition of the first is higher: 20% for the first, 8% for the second.

First: CCCCCCC1c2c(ccc(Cl)c2Cl)CCN1S(=O)(=O)NS(=O)(=O)N1CCc2ccc(Cl)c(Cl)c2C1CCCCCC (centres undefined)
Second: O=S(=O)(NS(=O)(=O)N1CCc2ccc(Cl)c(Cl)c2C1C1CCCC1)N1CCc2ccc(Cl)c(Cl)c2C1C1CCCC1 (centres undefined)
The Inhibition of the first is lower: -5% for the first, 4% for the second.

Going from `O=S(=O)(NS(=O)(=O)N1CCc2c(cccc2-c2ccccc2)C1)N1CCc2c(cccc2-c2ccccc2)C1` to `COc1ccc2c(c1Cl)CN(S(=O)(=O)NS(=O)(=O)N1CCc3ccc(OC)c(Cl)c3C1)CC2`, the Inhibition rises from 13% to 20%.

First: O=S(=O)(NS(=O)(=O)N1CCc2cc(Cl)ccc21)N1CCc2cc(Cl)ccc21
Second: CC1Cc2ccc(Cl)c(Cl)c2CN1S(=O)(=O)NS(=O)(=O)N1Cc2c(ccc(Cl)c2Cl)CC1C (centres undefined)
The Inhibition of the first is lower: 13% for the first, 18% for the second.

organism: Cavia porcellus; experiment: Percent inhibition of SRS-A induced contraction minus percent inhibition of 25 mM KCl induced contractions at a conc of 5(uM); Not statistically significant; assay type: functional; in short: as §1

Going from `O=S(=O)(NS(=O)(=O)N1CCc2c(Cl)cccc2C1)N1CCc2c(Cl)cccc2C1` to `O=S(=O)(NS(=O)(=O)N1CCc2cccc(Cl)c2C1)N1CCc2cccc(Cl)c2C1`, the Inhibition rises from 8% to 16%.

First: O=S(=O)(NS(=O)(=O)N1CCc2cc(Cl)c(Cl)c(Cl)c2C1)N1CCc2cc(Cl)c(Cl)c(Cl)c2C1
Second: O=S(=O)(NS(=O)(=O)N1CCc2c(Br)cc(Br)c(Br)c2C1)N1CCc2c(Br)cc(Br)c(Br)c2C1
The Inhibition of the first is higher: 11% for the first, 7% for the second.

In the case of `CC(=O)c1ccc2c(c1)CN(S(=O)(=O)NS(=O)(=O)N1CCc3ccc(C(C)=O)cc3C1)CC2`, the Inhibition was 4%.

organism: Cavia porcellus; experiment: Percent inhibition of SRS-A induced contraction minus percent inhibition of 25 mM KCl induced contractions at a conc of 5(uM); Percent enhancement of tissue contraction compared to control; assay type: functional; in short: as §1

Compared with `COc1ccc2c(c1OC)CN(S(=O)(=O)NS(=O)(=O)N1CCc3ccc(OC)c(OC)c3C1)CC2`, `COc1ccc2c(c1)CN(S(=O)(=O)NS(=O)(=O)N1CCc3ccc(OC)cc3C1)CC2` is higher in Inhibition: 5% for the first, 6% for the second.

organism: Cavia porcellus; experiment: Percent inhibition of SRS-A induced contraction minus percent inhibition of 25 mM KCl induced contractions at a conc of 50(uM); assay type: functional; in short: as §1

Compared with `O=S(=O)(NS(=O)(=O)N1CCc2cc(Cl)ccc2C1)N1CCc2cc(Cl)ccc2C1`, `O=S(=O)(NS(=O)(=O)N1CCc2ccccc2CC1)N1CCc2ccccc2CC1` is higher in Inhibition: 1% for the first, 14% for the second.

Going from `O=S(=O)(NC1Cc2ccccc2C1)NS(=O)(=O)NC1Cc2ccccc2C1` to `O=S(=O)(NS(=O)(=O)N1CCc2ccccc21)N1CCc2ccccc21`, the Inhibition falls from 11% to -13%.

Compound `O=S(=O)(NC1CCCC[C@@H]1c1ccccc1)NS(=O)(=O)NC1CCCC[C@H]1c1ccccc1` (some centres undefined) has an Inhibition of 41%.

organism: Cavia porcellus; experiment: Percent inhibition of SRS-A induced contraction minus percent inhibition of 25 mM KCl induced contractions at a conc of 50(uM); Not statistically significant; assay type: functional; in short: as §1

`O=S(=O)(NS(=O)(=O)N1CCc2ccccc2C1)N1CCc2ccccc2C1` showed an Inhibition of 10%.

— ChEMBL document CHEMBL1121957, “Imidodisulfamides. 2. Substituted 1,2,3,4-tetrahydroisoquinolinylsulfonic imides as antagonists of slow-reacting substance of anaphylaxis” (1982)
